A word on the IC50: it is the concentration that gives 50% inhibition. Read a low IC50 as greater potency.

The test system of assay [1] is Chlorella vulgaris. Description: Antimicrobial activity against Chlorella vulgaris at 10 ug/plate. Format: functional. The procedure, abridged: (§1)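 Agar plate diffusion test. The stated amount of compound is applied per test plate seeded with the named bacterium, alga or fungus. The read-out is the diameter of the growth-inhibition zone, in mm.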
Assay [2] deals with Streptomyces viridochromogenes. Description: Antimicrobial activity against Streptomyces viridochromogenes Tu 57 at 10 ug/plate. Format: functional. Summed up: as §1
In assay [3] the test system is Bacillus subtilis. Kind of assay: Antimicrobial activity against Bacillus subtilis at 10 ug/plate. The format is functional. Summed up: as §1
For assay [4], the system named is Desmodesmus subspicatus. Description: Antimicrobial activity against Scenedesmus subspicatus at 10 ug/plate. Format: functional. The procedure, abridged:
as §1

Assay [5] has as its system Candida albicans. Description: Antimicrobial activity against Candida albicans at 10 ug/plate. The format is functional. The procedure, abridged: as §1
In assay [6] the test system is Escherichia coli. Kind of assay: Antimicrobial activity against Escherichia coli at 10 ug/plate. The format is functional. The procedure, abridged:
as §1

In assay [7] the test system is Chlorella sorokiniana. Kind of assay: Antimicrobial activity against Chlorella sorokiniana at 10 ug/plate. The format is functional. The procedure, abridged: as §1
The subject of assay [8] is Rhizomucor miehei. Kind of assay: Antimicrobial activity against Mucor miehei at 10 ug/plate. The format is functional. The procedure, abridged: as §1
In assay [9] the test system is Staphylococcus aureus. Kind of assay: Antimicrobial activity against Staphylococcus aureus at 10 ug/plate. The format is functional. Summed up: as §1
The subject of assay [10] is Chlorella vulgaris. Description: Antimicrobial activity against Chlorella vulgaris at 40 ug/plate. Format: functional, organism-based. Summed up: as §1
The subject of assay [11] is Bacillus subtilis. Kind of assay: Antimicrobial activity against Bacillus subtilis at 40 ug/plate. Format: functional, organism-based. The procedure, abridged:
as §1

A short description of assay [12]: Antitumor activity against human LXFL 529L cells. The format is functional, cell-based.
A short description of assay [13]: Antitumor activity against human MEXF 462NL cells. The format is functional, cell-based.
The subject of assay [14] is Candida albicans. Kind of assay: Antimicrobial activity against Candida albicans at 40 ug/plate. The format is functional, organism-based. Summed up:
as §1

In assay [15] the test system is Chlorella sorokiniana. Description: Antimicrobial activity against Chlorella sorokiniana at 40 ug/plate. The format is functional, organism-based. The procedure, abridged: as §1
Assay [16] deals with Streptomyces viridochromogenes. Kind of assay: Antimicrobial activity against Streptomyces viridochromogenes Tu 57 at 40 ug/plate. The format is functional, organism-based. The procedure, abridged: as §1
A short description of assay [17]: Antitumor activity against human LXFA 629L cells. The format is functional, cell-based.
For assay [18], the system named is Encephalomyocarditis virus. Description: Antiviral activity against EMC virus infected in human A549 cells assessed as protection against virus-induced cytopathic effect at 100 ug/ml. The format is functional, organism-based. (Damage to the host cells serves as the signal in cytopathic effect assays.)
The test system of assay [19] is Rhizomucor miehei. Description: Antimicrobial activity against Mucor miehei at 40 ug/plate. Format: functional, organism-based. The procedure, abridged: as §1
For assay [20], the system named is Desmodesmus subspicatus. Kind of assay: Antimicrobial activity against Scenedesmus subspicatus at 40 ug/plate. The format is functional, organism-based. The procedure, abridged:
as §1

Assay [21] in a line: Antitumor activity against human RXF 944L cells. The format is functional, cell-based.
Assay [22] is described as follows: Antitumor activity against human MAXF 401NL cells. Format: functional, cell-based.
A short description of assay [23]: Antitumor activity against human UXF 1138L cells. The format is functional, cell-based.
Assay [24] has as its system Staphylococcus aureus. Kind of assay: Antimicrobial activity against Staphylococcus aureus at 40 ug/plate. The format is functional, organism-based. Summed up:
as §1

In assay [25] the test system is Escherichia coli. Kind of assay: Antimicrobial activity against Escherichia coli at 40 ug/plate. Format: functional, organism-based. Summed up:
as §1

In brackets after ≈: the same amount, converted by molar mass. Activity calls are given as the source filed them. The calls are words filed in the database; no cut-off is given here. Bounds are passed on as bounds.

Take `CCCC[C@@H](C)/C=C(C)/C=C(\C)C(=O)NC1=C[C@@](O)(/C=C/C=C/C=C/C(=O)NC2=C(O)CCC2=O)[C@@H]2O[C@@H]2C1=O` [MANUMYCIN A]: the “inhibition zone (IZ)” value (with Chlorella vulgaris [1]; in assay [2]; in the assay with Bacillus subtilis [3]; in the assay on Desmodesmus subspicatus [4]; in the assay with Candida albicans [5]; with Escherichia coli [6]) was 16 mm each time. The “inhibition zone (IZ)” value in the assay on Chlorella sorokiniana [7], in the assay on Rhizomucor miehei [8] and in the assay on Staphylococcus aureus [9] was 16 mm each time.

For the molecule `CCCC[C@@H](C)/C=C(C)/C=C(\C)C(=O)Nc1cc(O)c(/C=C/C=C/C=C/C(=O)NC2=C(O)CCC2=O)c(Cl)c1O` [CHINIKOMYCIN A], the outcome (in the assay on Chlorella vulgaris [10]; in the assay with Bacillus subtilis [11]; with Candida albicans [14]; with Chlorella sorokiniana [15]; in assay [16]; in assay [18]) was inactive. The outcome with Rhizomucor miehei [19], in the assay on Desmodesmus subspicatus [20], with Staphylococcus aureus [24] and with Escherichia coli [25] was inactive. Besides, the IC50 in [12] was > 6 µg/mL; in assay [13], 4.15 µg/mL (≈ 7.29 µM); in assay [17] it was > 6 µg/mL; in [21] it was 4.02 µg/mL (≈ 7.06 µM); in [22], 2.41 µg/mL (≈ 4.23 µM); in [23] it was > 6 µg/mL.

As to `CCCC[C@@H](C)/C=C(C)/C=C(\C)C(=O)NC1=CC(=O)C(/C=C/C=C/C=C/C(=O)NC2=C(O)CCC2=O)=C(Cl)C1=O` [CHINIKOMYCIN B], the result (in the assay with Chlorella vulgaris [10]; with Bacillus subtilis [11]; in the assay with Candida albicans [14]; in the assay on Chlorella sorokiniana [15]; in [16]; in assay [18]) was inactive. For the same molecule, the result in the assay on Rhizomucor miehei [19], in the assay with Desmodesmus subspicatus [20], in the assay on Staphylococcus aureus [24] and with Escherichia coli [25] was inactive. Besides, the 50% inhibitory concentration (IC50) was > 6 µg/mL in assay [12]; > 6 µg/mL in assay [13]; > 6 µg/mL in assay [17]; > 6 µg/mL in assay [21]; 3.04 µg/mL (≈ 5.36 µM) in assay [22]; > 6 µg/mL in [23].

(Values after ChEMBL document CHEMBL1158698, “Chinikomycins A and B: isolation, structure elucidation, and biological activity of novel antibiotics from a marine Streptomyces sp. isolate M045” (J Nat Prod, 2005).)
